Measured values taken from ChEMBL document CHEMBL2424563, “Semisynthesis of mallotus B from rottlerin: evaluation of cytotoxicity and apoptosis-inducing activity” (J Nat Prod, 2013).
Active and inactive are the calls of the source. The rule behind the calls is not given here.

test system: HL-60; test: Cell cycle arrest in human HL60 cells assessed as accumulation at G2 phase at 40 uM after 24 hrs by propidium iodide staining-based FACS flow cytometric analysis (reference value: 1%); assay type: functional; conditions: not given
Summary of the method: (§1)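 HL-60 cells seeded at 0.44 × 10^6/mL and exposed to 10, 20, 30 or 40 μM for 24 h. Cells were pelleted at 400g, washed in ice-cold PBS and fixed overnight in ice-cold 70% ethanol at 4 °C. They were treated with RNase (0.2 mg/mL) for 1 h at 37 °C, then stained with PI (10 μg/mL) for 30 min in the dark. Flow cytometry collected 10 000 events (FL2-A vs FL2-W). Sub-G0, G1, S and G2 fractions were fitted by modelling software.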

SMILES	Activity [%]
CC1(C)C=Cc2c(OCc3ccccc3)cc(O)c(C(=O)/C=C/c3ccccc3)c2O1	12

test system: HL-60; test: Cell cycle arrest in human HL60 cells assessed as accumulation at S phase at 40 uM after 24 hrs by propidium iodide staining-based FACS flow cytometric analysis (reference value: 54%); assay type: functional; conditions: not given; summary of the method: as §1

SMILES	Activity [%]
CC1(C)C=Cc2c(OCc3ccccc3)cc(O)c(C(=O)/C=C/c3ccccc3)c2O1	42

test system: HL-60; test: Cell cycle arrest in human HL60 cells assessed as accumulation at G1 phase at 40 uM after 24 hrs by propidium iodide staining-based FACS flow cytometric analysis (reference value: 45%); assay type: functional; conditions: not given; summary of the method: as §1

SMILES	Activity [%]
CC1(C)C=Cc2c(OCc3ccccc3)cc(O)c(C(=O)/C=C/c3ccccc3)c2O1	46

test system: HL-60; test: Cell cycle arrest in human HL60 cells assessed as accumulation at G2 phase at 30 uM after 24 hrs by propidium iodide staining-based FACS flow cytometric analysis (reference value: 1%); assay type: functional; conditions: not given; summary of the method: as §1

SMILES	Activity [%]
CC1(C)C=Cc2c(OCc3ccccc3)cc(O)c(C(=O)/C=C/c3ccccc3)c2O1	8

test system: HL-60; test: Cell cycle arrest in human HL60 cells assessed as accumulation at sub-G0 phase at 40 uM after 24 hrs by propidium iodide staining-based FACS flow cytometric analysis (reference value: 3%); assay type: functional; conditions: not given; summary of the method: as §1

SMILES	Activity [%]
CC1(C)C=Cc2c(OCc3ccccc3)cc(O)c(C(=O)/C=C/c3ccccc3)c2O1	83

test system: HL-60; test: Cell cycle arrest in human HL60 cells assessed as accumulation at S phase at 30 uM after 24 hrs by propidium iodide staining-based FACS flow cytometric analysis (reference value: 54%); assay type: functional; conditions: not given; summary of the method: as §1

SMILES	Activity [%]
CC1(C)C=Cc2c(OCc3ccccc3)cc(O)c(C(=O)/C=C/c3ccccc3)c2O1	49

test system: HL-60; test: Cell cycle arrest in human HL60 cells assessed as accumulation at G1 phase at 30 uM after 24 hrs by propidium iodide staining-based FACS flow cytometric analysis (reference value: 45%); assay type: functional; conditions: not given; summary of the method: as §1

SMILES	Activity [%]
CC1(C)C=Cc2c(OCc3ccccc3)cc(O)c(C(=O)/C=C/c3ccccc3)c2O1	43

test system: HL-60; test: Cell cycle arrest in human HL60 cells assessed as accumulation at sub-G0 phase at 30 uM after 24 hrs by propidium iodide staining-based FACS flow cytometric analysis (reference value: 3%); assay type: functional; conditions: not given; summary of the method: as §1

SMILES	Activity [%]
CC1(C)C=Cc2c(OCc3ccccc3)cc(O)c(C(=O)/C=C/c3ccccc3)c2O1	39

test system: HL-60; test: Cell cycle arrest in human HL60 cells assessed as accumulation at G2 phase at 20 uM after 24 hrs by propidium iodide staining-based FACS flow cytometric analysis (reference value: 1%); assay type: functional; conditions: not given; summary of the method: as §1

SMILES	Activity [%]
CC1(C)C=Cc2c(OCc3ccccc3)cc(O)c(C(=O)/C=C/c3ccccc3)c2O1	8

test system: HL-60; test: Cell cycle arrest in human HL60 cells assessed as accumulation at S phase at 20 uM after 24 hrs by propidium iodide staining-based FACS flow cytometric analysis (reference value: 54%); assay type: functional; conditions: not given; summary of the method: as §1

SMILES	Activity [%]
CC1(C)C=Cc2c(OCc3ccccc3)cc(O)c(C(=O)/C=C/c3ccccc3)c2O1	48

test system: HL-60; test: Cell cycle arrest in human HL60 cells assessed as accumulation at G1 phase at 20 uM after 24 hrs by propidium iodide staining-based FACS flow cytometric analysis (reference value: 45%); assay type: functional; conditions: not given; summary of the method: as §1

SMILES	Activity [%]
CC1(C)C=Cc2c(OCc3ccccc3)cc(O)c(C(=O)/C=C/c3ccccc3)c2O1	45

test system: HL-60; test: Cell cycle arrest in human HL60 cells assessed as accumulation at sub-G0 phase at 20 uM after 24 hrs by propidium iodide staining-based FACS flow cytometric analysis (reference value: 3%); assay type: functional; conditions: not given; summary of the method: as §1

SMILES	Activity [%]
CC1(C)C=Cc2c(OCc3ccccc3)cc(O)c(C(=O)/C=C/c3ccccc3)c2O1	9

test system: HL-60; test: Cell cycle arrest in human HL60 cells assessed as accumulation at G2 phase at 10 uM after 24 hrs by propidium iodide staining-based FACS flow cytometric analysis (reference value: 1%); assay type: functional; conditions: not given; summary of the method: as §1

SMILES	Activity [%]
CC1(C)C=Cc2c(OCc3ccccc3)cc(O)c(C(=O)/C=C/c3ccccc3)c2O1	6

test system: HL-60; test: Cell cycle arrest in human HL60 cells assessed as accumulation at S phase at 10 uM after 24 hrs by propidium iodide staining-based FACS flow cytometric analysis (reference value: 54%); assay type: functional; conditions: not given; summary of the method: as §1

SMILES	Activity [%]
CC1(C)C=Cc2c(OCc3ccccc3)cc(O)c(C(=O)/C=C/c3ccccc3)c2O1	54

test system: HL-60; test: Cell cycle arrest in human HL60 cells assessed as accumulation at G1 phase at 10 uM after 24 hrs by propidium iodide staining-based FACS flow cytometric analysis (reference value: 45%); assay type: functional; conditions: not given; summary of the method: as §1

SMILES	Activity [%]
CC1(C)C=Cc2c(OCc3ccccc3)cc(O)c(C(=O)/C=C/c3ccccc3)c2O1	40

test system: HL-60; test: Cell cycle arrest in human HL60 cells assessed as accumulation at sub-G0 phase at 10 uM after 24 hrs by propidium iodide staining-based FACS flow cytometric analysis (reference value: 3%); assay type: functional; conditions: not given; summary of the method: as §1

SMILES	Activity [%]
CC1(C)C=Cc2c(OCc3ccccc3)cc(O)c(C(=O)/C=C/c3ccccc3)c2O1	3

test system: PC-3; test: Cytotoxicity against human PC3 cells after 48 hrs by MTT assay; assay type: functional, cell-based; conditions: PC-3, 48 h
Summary of the method: (§2)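 Cell lines from NCI, grown in RPMI1640 or MEM with 10% heat-inactivated FBS at 37 °C under 5% CO2. Seeded at 6000 cells/well overnight, then exposed to 1, 10, 30, 50 and 100 μM for 48 h. MTT (2.5 mg/mL) added for 3 h, formazan dissolved in DMSO, OD read at 540 nm (ref 620 nm). Growth taken as treated vs untreated absorbance, giving IC50.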

SMILES	IC50 [nM]
CC[C@@]1(O)C(=O)OCc2c1cc1n(c2=O)Cc2cc3ccccc3nc2-1 [CAMPTOTHECIN]	1200
CC1(C)C=Cc2c(OCc3ccccc3)cc(O)c(C(=O)/C=C/c3ccccc3)c2O1	> 20000

test system: HL-60; test: Cytotoxicity against human HL60 cells after 48 hrs by MTT assay; assay type: functional, cell-based; conditions: HL-60, 48 h; summary of the method: as §2

SMILES	IC50 [nM]
CC[C@@]1(O)C(=O)OCc2c1cc1n(c2=O)Cc2cc3ccccc3nc2-1 [CAMPTOTHECIN]	60
CC1(C)C=Cc2c(OCc3ccccc3)cc(O)c(C(=O)/C=C/c3ccccc3)c2O1	15000

test system: MIA PaCa-2; test: Cytotoxicity against human MIAPaCa2 cells after 48 hrs by MTT assay; assay type: functional, cell-based; conditions: MIA PaCa-2, 48 h; summary of the method: as §2

SMILES	IC50 [nM]
CC[C@@]1(O)C(=O)OCc2c1cc1n(c2=O)Cc2cc3ccccc3nc2-1 [CAMPTOTHECIN]	190
CC1(C)C=Cc2c(OCc3ccccc3)cc(O)c(C(=O)/C=C/c3ccccc3)c2O1	> 20000

test system: COLO 205; test: Cytotoxicity against human COLO205 cells after 48 hrs by MTT assay; assay type: functional, cell-based; conditions: COLO 205, 48 h; summary of the method: as §2

SMILES	IC50 [nM]
CC[C@@]1(O)C(=O)OCc2c1cc1n(c2=O)Cc2cc3ccccc3nc2-1 [CAMPTOTHECIN]	50
CC1(C)C=Cc2c(OCc3ccccc3)cc(O)c(C(=O)/C=C/c3ccccc3)c2O1	> 20000

test system: HepG2; test: Cytotoxicity against human HepG2 cells after 48 hrs by MTT assay; assay type: functional, cell-based; conditions: HepG2, 48 h; summary of the method: as §2

SMILES	IC50 [nM]
CC[C@@]1(O)C(=O)OCc2c1cc1n(c2=O)Cc2cc3ccccc3nc2-1 [CAMPTOTHECIN]	200
CC1(C)C=Cc2c(OCc3ccccc3)cc(O)c(C(=O)/C=C/c3ccccc3)c2O1	> 20000

test system: HL-60; test: Induction of apoptosis in human HL60 cells assessed as formation of scattered apoptotic bodies at 20 to 40 uM after 24 hrs by fluorescence microscopic analysis; assay type: functional, cell-based; conditions: not given
Summary of the method: (§3)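 After 24 h exposure, HL-60 cells were pelleted at 400g, washed twice in PBS and fixed in cold acetic acid–methanol (1:3) for 3 h on ice. They were spread on slides and dried overnight at room temperature. Staining used Hoechst 33258 (5 μg/mL in 0.45 M disodium phosphate/0.01 M citric acid/0.05% Tween 20) for 30 min at room temperature. Slides were mounted in PBS–glycerol and viewed by fluorescence microscopy at 30× for condensed nuclei and apoptotic bodies.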

SMILES	Activity
CC1(C)C=Cc2c(OCc3ccccc3)cc(O)c(C(=O)/C=C/c3ccccc3)c2O1	Active

test system: HL-60; test: Induction of apoptosis in human HL60 cells assessed as nuclear condensation at 20 to 40 uM after 24 hrs by fluorescence microscopic analysis; assay type: functional, cell-based; conditions: not given; summary of the method: as §3

SMILES	Activity
CC1(C)C=Cc2c(OCc3ccccc3)cc(O)c(C(=O)/C=C/c3ccccc3)c2O1	Active

test system: HL-60; test: Induction of apoptosis in human HL60 cells assessed as shrinkage of cell size at 20 to 40 uM after 24 hrs by fluorescence microscopic analysis; assay type: functional, cell-based; conditions: not given; summary of the method: as §3

SMILES	Activity
CC1(C)C=Cc2c(OCc3ccccc3)cc(O)c(C(=O)/C=C/c3ccccc3)c2O1	Active

test system: HL-60; test: Induction of apoptosis in human HL60 cells assessed as cell wall deformation at 20 to 40 uM after 24 hrs by fluorescence microscopic analysis; assay type: functional, cell-based; conditions: not given; summary of the method: as §3

SMILES	Activity
CC1(C)C=Cc2c(OCc3ccccc3)cc(O)c(C(=O)/C=C/c3ccccc3)c2O1	Active

test system: HL-60; test: Induction of apoptosis in human HL60 cells assessed as vesicle formation at 10 to 40 uM after 24 hrs by phase contrast microscopic analysis; assay type: functional, cell-based; conditions: not given
Summary of the method: (§4)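 HL-60 cells were exposed to the test concentrations for 24 h. Unstained cells were then photographed under phase-contrast microscopy to assess cellular morphology.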

SMILES	Activity
CC1(C)C=Cc2c(OCc3ccccc3)cc(O)c(C(=O)/C=C/c3ccccc3)c2O1	Active

test system: HL-60; test: Induction of apoptosis in human HL60 cells assessed as blebbing of cell wall at 10 to 40 uM after 24 hrs by phase contrast microscopic analysis; assay type: functional, cell-based; conditions: not given; summary of the method: as §4

SMILES	Activity
CC1(C)C=Cc2c(OCc3ccccc3)cc(O)c(C(=O)/C=C/c3ccccc3)c2O1	Active

test system: HL-60; test: Induction of mitochondrial membrane potential loss in human HL60 cells at 40 uM after 24 hrs by rhodamine-123 staining-based FACS flow cytometric analysis (reference value: 5%); assay type: functional; conditions: not given

SMILES	Activity [%]
CC1(C)C=Cc2c(OCc3ccccc3)cc(O)c(C(=O)/C=C/c3ccccc3)c2O1	68

test system: HL-60; test: Induction of mitochondrial membrane potential loss in human HL60 cells at 30 uM after 24 hrs by rhodamine-123 staining-based FACS flow cytometric analysis (reference value: 5%); assay type: functional; conditions: not given

SMILES	Activity [%]
CC1(C)C=Cc2c(OCc3ccccc3)cc(O)c(C(=O)/C=C/c3ccccc3)c2O1	38

test system: HL-60; test: Induction of mitochondrial membrane potential loss in human HL60 cells at 20 uM after 24 hrs by rhodamine-123 staining-based FACS flow cytometric analysis (reference value: 5%); assay type: functional; conditions: not given

SMILES	Activity [%]
CC1(C)C=Cc2c(OCc3ccccc3)cc(O)c(C(=O)/C=C/c3ccccc3)c2O1	23

test system: HL-60; test: Induction of mitochondrial membrane potential loss in human HL60 cells at 10 uM after 24 hrs by rhodamine-123 staining-based FACS flow cytometric analysis (reference value: 5%); assay type: functional; conditions: not given

SMILES	Activity [%]
CC1(C)C=Cc2c(OCc3ccccc3)cc(O)c(C(=O)/C=C/c3ccccc3)c2O1	6
